hERG protect: hERG (human) protection from proarrhythmic block; CHO-hERG, FluxOR thallium flux, dofetilide IC70 present; activation (rescue from dofetilide block), less the hit threshold, % at 10 µM; AID 1511; 310,000 compounds, 0.51% hits;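 active = activation above the mean of controls blocked by dofetilide plus 5 SD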;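 note: thallium influx through hERG after potassium depolarization seen as dye fluorescence rise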
KCNQ1 act: potentiators or activators of human KCNQ1 potassium channel; P51787; CHO-K1 KCNQ1, thallium flux FluxOR fluorescence; active compounds read high; B-score at 10 µM; 310,000 compounds, 0.35% hits;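 active = fluorescence ratio B-score, a plate-corrected score, at least three library SD, with initial intensity B-score within 5 SD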
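Medium – assay buffer, equal DMSO in all wells · Material – CHO-K1 cell line with stable KCNQ1 potassium channel expression · Signal – kinetic FluxOR thallium fluorescence, 10-s 1-Hz baseline, 110-s post-stimulus read · Compound – single concentration per compound, DMSO matched to controls · Schedule – 37 °C overnight plating, 90-min dark dye load, 20-min compound pretreatment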
KCNQ1 inh: human KCNQ1 channel inhibition; P51787; CHO-K1 KCNQ1, FluxOR thallium flux fluorescence; active compounds read high; B-score at 10 µM; 310,000 compounds, 1.3% hits;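 active = compounds whose thallium flux B-score, printed positive for inhibition, exceeds three library SD while starting fluorescence stays within three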;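 note: channel opened by potassium depolarization with thallium stimulus after 20 min compound exposure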
KCNK3 inh: human KCNK3 channel inhibition, primary screen; O14649; CHO-KCNK3 thallium flux, FluxOR fluorescence; active compounds read low; B-score at 10 µM; 340,000 compounds, 0.84% hits;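 active = B-score under library mean minus 4 SD, starting fluorescence ratio at most library mean plus 5 SD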;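 note: more negative B-score means stronger inhibition of thallium flux through KCNK3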
KCNK9 inh: human KCNK9 channel inhibition; Q9NPC2; HEK293 KCNK9, FluxOR thallium flux fluorescence; active compounds read low; 310,000 compounds, 1.2% hits; B-score at 10 µM;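 active = ratio B-score over 3 SD below the library mean, with starting fluorescence within 5 SD of its mean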;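 note: negative B-score means less thallium flux so channel inhibition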
KCNK9 block conf: human KCNK9 inhibitor confirmation; 4,900 compounds, 43% hits; HEK293 KCNK9 cells, FluxOR thallium flux fluorescence; inhibition, % at 10 µM; shares compounds with KCNK9 inh;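 active = thallium signal inhibited by more than 5 SD of the compound-free buffer control wells, on both duplicate plates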;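 note: 0% = assay buffer control wells without compound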
Kir2-1 spec: mouse Kir2.1 off-target activity of KCNK9 modulators; shares compounds with KCNK9 inh; inhibition, % at 10 µM; AID 492993; 4,900 compounds, 4% hits; Kir2.1 cells, FluxOR thallium flux fluorescence;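 active = thallium signal drop more than 5 SD beyond the mean of the no-compound control wells, seen in both duplicate plates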;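 note: signal is fluorescence rise after thallium addition divided by baseline fluorescence; plate controls were assay buffer only for no effect and full block by chlorpromazine control for full effect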
Target sequence (P35561 whole entry, looked up): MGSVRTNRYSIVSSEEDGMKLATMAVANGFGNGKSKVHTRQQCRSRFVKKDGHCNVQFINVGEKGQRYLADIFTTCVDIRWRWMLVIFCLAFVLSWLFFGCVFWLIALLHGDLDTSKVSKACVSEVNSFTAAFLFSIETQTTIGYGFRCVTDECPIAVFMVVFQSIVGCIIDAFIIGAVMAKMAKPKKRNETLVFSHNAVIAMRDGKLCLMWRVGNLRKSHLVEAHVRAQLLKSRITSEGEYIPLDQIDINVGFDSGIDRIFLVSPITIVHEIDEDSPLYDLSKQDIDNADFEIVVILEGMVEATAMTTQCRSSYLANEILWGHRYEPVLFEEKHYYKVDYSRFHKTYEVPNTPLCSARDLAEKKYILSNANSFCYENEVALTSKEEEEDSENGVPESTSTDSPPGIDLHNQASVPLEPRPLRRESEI
KCNK9 uninduced: second counter-screen for KCNK9 modulators: effect in non-induced cells; 4,900 compounds, 40% hits; inhibition, % at 10 µM; shares compounds with KCNK9 inh; non-induced KCNK9-HEK293, FluxOR thallium flux;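 active = thallium signal drop beyond 5 SD of the untreated control mean, on both duplicate plates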;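 note: plate controls were buffer only IC0 wells for no effect and SID17386958 at its maximal inhibitory level for full effect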
The depositor's hits bear a star. The list is not random: actives were taken first. Their share in the collection is about 3.1%.

For O=C(NCC(c1ccco1)N1CCc2ccccc2C1)c1cccc(Br)c1 (configuration not stated) the results were hERG protect -9.1, KCNQ1 act inactive, KCNQ1 inh inactive, KCNK3 inh inactive, KCNK9 inh -12.2*, KCNK9 block conf inactive, Kir2-1 spec inactive and KCNK9 uninduced 25.5%*.
`O=C(N/N=C/c1cn(-c2cccs2)nc1-c1ccccc1)c1ccc(O)cc1` gave hERG protect -36.0, KCNQ1 act inactive, KCNQ1 inh inactive, KCNK3 inh inactive and KCNK9 inh inactive.
For c1ccc(CN2CCN(c3nc(-c4ccccc4)nc4ccccc34)CC2)cc1 the results were hERG protect -9.4, KCNQ1 act inactive, KCNQ1 inh inactive, KCNK3 inh inactive, KCNK9 inh -16.8*, KCNK9 block conf 34.5%*, Kir2-1 spec inactive and KCNK9 uninduced 27.5%*.
CCOc1ccccc1NC(=O)C(OC(=O)c1ccccc1O)c1ccccc1 (configuration not stated) was read as hERG protect -6.7, KCNQ1 act inactive, KCNQ1 inh inactive, KCNK3 inh inactive and KCNK9 inh inactive.
Nc1c(C(=O)c2ccccc2)sc(Nc2ccccc2)c1S(=O)(=O)c1ccccc1 was read as hERG protect -15.1, KCNQ1 act inactive, KCNQ1 inh inactive, KCNK3 inh inactive, KCNK9 inh inactive, KCNK9 block conf inactive, Kir2-1 spec inactive and KCNK9 uninduced inactive.
COc1ccc(/C=N/NC(=O)c2nc(-c3ccccc3)cc(-c3ccccc3)n2)cc1OC was read as hERG protect -16.2, KCNQ1 act inactive, KCNQ1 inh inactive, KCNK3 inh inactive, KCNK9 inh -9.73*, KCNK9 block conf 31.0%*, Kir2-1 spec inactive and KCNK9 uninduced inactive.
`CN(Cc1ccccc1)C1CCCN(C(=O)c2ccc(Cl)s2)C1` (configuration not stated) gave hERG protect -7.7, KCNQ1 act inactive, KCNQ1 inh inactive, KCNK3 inh inactive, KCNK9 inh inactive, KCNK9 block conf inactive, Kir2-1 spec inactive and KCNK9 uninduced inactive.
Cc1ccc(S(=O)(=O)N=S(CCO)CCO)cc1 was read as hERG protect 1.6, KCNQ1 act inactive, KCNQ1 inh inactive, KCNK3 inh inactive and KCNK9 inh inactive.
COc1ccccc1N(C)S(=O)(=O)c1ccc(C(=O)NC(C)c2ccccc2)cc1 (configuration not stated) was read as hERG protect -12.3, KCNQ1 act inactive, KCNQ1 inh inactive, KCNK3 inh inactive and KCNK9 inh inactive.
`Cc1ccc(C2CC2C(=O)NNC(=S)Nc2cccc(C)c2)cc1` (configuration not stated) gave hERG protect 0.0, KCNQ1 act inactive, KCNQ1 inh inactive, KCNK3 inh inactive, KCNK9 inh inactive, KCNK9 block conf inactive, Kir2-1 spec inactive and KCNK9 uninduced inactive.
Screening CCOc1ccc(NC(=O)C23CC4CC(C2)CC(c2ccccc2)(C4)C3)cc1 returned hERG protect -2.6, KCNQ1 act inactive, KCNQ1 inh inactive, KCNK3 inh inactive, KCNK9 inh inactive, KCNK9 block conf inactive, Kir2-1 spec inactive and KCNK9 uninduced inactive.
Screening COCc1ccc(C(=O)N2CCCC(C(=O)c3ccc(SC)cc3)C2)s1 (configuration not stated) returned hERG protect -2.1, KCNQ1 act inactive, KCNQ1 inh inactive, KCNK3 inh inactive, KCNK9 inh inactive, KCNK9 block conf inactive, Kir2-1 spec inactive and KCNK9 uninduced inactive.
COc1ccc(C)cc1Nc1n[n+](-c2ccccc2)c(-c2c(Cl)cccc2Cl)s1 was read as hERG protect -32.4, KCNQ1 act inactive, KCNQ1 inh 11*, KCNK9 inh -15.5*, KCNK9 block conf 64.5%*, Kir2-1 spec 33.0%* and KCNK9 uninduced 36.5%*.
`O=S(=O)(Cc1cc(Oc2ccccc2)nc(-c2ccccc2)n1)c1ccccc1` gave hERG protect -7.6, KCNQ1 act inactive, KCNQ1 inh inactive, KCNK3 inh inactive and KCNK9 inh inactive.
`CC(C(=O)N1c2ccccc2CCc2ccccc21)n1nnc(-c2ccc(N(C)C)cc2)n1` (configuration not stated) gave hERG protect -1.6, KCNQ1 act inactive, KCNQ1 inh inactive, KCNK3 inh inactive and KCNK9 inh inactive.
Screening CCc1sc(C(=O)Nc2cccc(-n3cnnn3)c2)cc1C returned KCNK3 inh inactive.
`O=C(CN1CCCCC1)NNC(=O)c1cccc(Br)c1` gave hERG protect -8.6, KCNQ1 act inactive, KCNQ1 inh inactive, KCNK3 inh inactive and KCNK9 inh inactive.
For Cc1nnc(SCC(=O)Nc2cc(C(C)(C)C)nn2-c2ccccc2)s1 the results were hERG protect -7.5, KCNQ1 act inactive, KCNQ1 inh inactive, KCNK3 inh inactive and KCNK9 inh inactive.
Screening O=C(Nc1ccc(F)cc1)c1nc(S(=O)(=O)Cc2ccccc2)ncc1Cl returned hERG protect -21.2, KCNQ1 act inactive, KCNQ1 inh inactive, KCNK3 inh inactive, KCNK9 inh -8.97*, KCNK9 block conf 47.0%*, Kir2-1 spec inactive and KCNK9 uninduced inactive.
`CCN(CC)S(=O)(=O)c1ccc(N2CCc3ccccc3C2)nc1` gave hERG protect -13.7, KCNQ1 act inactive, KCNQ1 inh inactive, KCNK3 inh inactive, KCNK9 inh inactive, KCNK9 block conf inactive, Kir2-1 spec inactive and KCNK9 uninduced inactive.
Screening Cc1ccc(C(=O)N(c2ccccc2)C2CC(C)N(C(=O)c3ccco3)c3ccccc32)cc1 (configuration not stated) returned hERG protect -11.1, KCNQ1 act inactive, KCNQ1 inh inactive, KCNK3 inh inactive, KCNK9 inh inactive, KCNK9 block conf inactive, Kir2-1 spec inactive and KCNK9 uninduced inactive.
O=S(=O)(c1ccc(F)cc1)N1CC2CCCN2c2ccc(C(F)(F)F)cc21 (configuration not stated) was read as hERG protect -11.8, KCNQ1 act inactive, KCNQ1 inh inactive, KCNK3 inh inactive, KCNK9 inh -12.6*, KCNK9 block conf 29.5%*, Kir2-1 spec inactive and KCNK9 uninduced 42.5%*.
CC(=O)Nc1ccc(NC(=O)C(C)OC(=O)C2(c3ccccc3F)CCCC2)cc1 (configuration not stated) was read as KCNK3 inh inactive.

Assay outcomes: PubChem BioAssay, Johns Hopkins Ion Channel Center
